Test results taken from the EternaBench riboswitch data.

Test system: MS2 coat protein
Assay: apparent Kd, MS2 coat protein; higher = weaker binding; RNA-MaP array; FMN 200 µM where present
Procedure, shortened: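 Stalled E. coli RNA polymerase produced the designs on Illumina sequencing-chip clusters. SNAP-549-labelled MS2 coat protein was added from 0.7 or 1.5 nM, doubling to 3 µM, without and then with constant ligand, in 100 mM Tris-HCl pH 7.5, 80 mM KCl, 4 mM MgCl2, BSA, DTT, yeast tRNA and Tween-20. The apparent Kd is the median of filtered per-cluster fits of green signal normalised to red-channel RNA signal and control-cluster median Fmax.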

[1] = designed as: OFF switch for flavin mononucleotide, no ligand
[2] = ligand present: flavin mononucleotide, designed as: OFF switch for flavin mononucleotide
[3] = designed as: ON switch for flavin mononucleotide, no ligand
[4] = ligand present: flavin mononucleotide, designed as: ON switch for flavin mononucleotide

Sequence | apparent Kd [1] [nM] | apparent Kd [2] [nM] | apparent Kd [3] [nM] | apparent Kd [4] [nM]
UUAUACGUUGAGGAUAUGCGACUUAGUAUAGUUGUAGAAGGCGAUACAUGAGGAUCACCCAUGUUUAUGGGCAU | 220 | 300 |  | 
UAUAAAUACAUUAACAUGAGGAUCACCCAUGUCAAAAGACAUGAGGAUAUGCAUCCUAAUUGGAUGCAGAAGGCAUGUAUAAUU |  |  | 174 | 16.9
GGAACUCAUGUAGGAUAUGCAUGGCGAAGCUACGCAGAAGGACAUGAGGAUCACCCAUGUUCUAGCGUCUGGAGACAGAUGCAA | 174 | 126 |  | 
GUAAAGUGAGGAUAUGGUAAAUUAAUUAUUAAUUAAUUAAUCCAGAAGGCACAUGAGGAUCACCCAUGUAUAUG | 38.2 | 61.3 |  | 
UGCAGACGAGGAUAUGAUGUCAUAGACAUGAGGAUCACCCAUGUGAUCAAUUAAUUAAGAUCAGAAGGCGUCUGCA | 315 | 218 |  | 
AUGCUCGUGUGAGGAUAUGCCGCCGUUUCGGCUGCAGAAGGUGCUACGUUACAUGAGGAUCACCCAUGUCUCUGUUGUUUCGUG |  |  | 24.4 | 25.5
UUUAAAGGCACAUGAGGAUCACCCAUGUCCGGUACUAACAGACAGGAUAUGCAAGAUCCACUCAUGCAGAAGGGUCUGGCUUUU |  |  | 463 | 79.7
UGGCAAGUAGGAUAUUGGGUGUGGGACAUGAGGAUCACCCAUGUGAUCACUCAAUCUCUCCGAGAAGGGCUAAGAA | 14 | 15.4 |  | 
UUACAGUGCGGGUAGGAUAUGUAGGGUGGUACAUGAGGAUCACCCAUGUAUCCACCCUUCGACCGGCAGAAGGGCCUGUCACUGC |  |  | 14.3 | 14.3
AGUUCCUCCGCAGGAUAUGUGCUCUUUAUCACAUGAGGAUCACCCAUGUCAGCCGAAACGGCGAGACAGAAGGGUGGUGGUGCC |  |  | 213 | 169
UCGUAUAUACAAGGAUAUCAAUUAUUGCUAAAUUCAACAUGAGGAUCACCCAUGUAACUAUGGAGUGAGAAGGUGUAAUGACUU |  |  | 504 | 476
CAGCUGAAUGUGAGGAUAUUACGAGCUGCGGCUCGUGAGAAGGCACAUGAGGAUCACCCAUGUCUCAACAGCUG | 37.2 | 741 |  | 
CGCAAACAUGAGGAUCACCCAUGUCAUUGUGGUCAAGGAUAUGGGUUCCUAAAUGGAACACCAGAAGGUGAAAAGA |  |  | 164 | 33.5
CCGGCGGGAGGAUAUACAUGAGGAUCACCCAUGUGCUUCAGCUAGGAGACUAGCAUUGGUAGAAGGCCCGCCGG | 19 | 160 |  | 
ACACAUGAGGAUCACCCAUGUAGCUGACGUCUGCGCCAGCCACAGGAUAUACGGCAACACAAACCGUAGAAGGGUGAUAAACAC |  |  | 114 | 23
GAGGAACAUGAGGAUCACCCAUGUGAGGAUAUGCAUAGUGAGCUAGUAGACGUUUAUUGCAGAAGGUACACUGA | 31.4 | 23.6 |  | 
UGUGUUAUCGGAGGAUAUCGAUAUCAAACAUGAGGAUCACCCAUGUUGAGGAUCACCCAUGUCUACGAGAAGGCCGGCGUACUC |  |  | 45.2 | 50.6
GGAUAUAUGAAGGGCGAACGCGCACAUGAGGAUCACCCAUGUAGAAGGCGGUCCGCAACGCGGAUCGAGGAUAUAUAGUAUACG | 19.1 | 17.3 |  | 
AAAAAGUGAGGAUAUGCUGCUCGUCACUUGCGUGAUGAGUAGCAGAAGGCACAUGAGGAUCACCCAUGUGGGAA | 82.6 | 170 |  | 
AAAUUGUCAGGAUAUCCAACUAUACGAAAUAUAUAUACACAGGAGAAGGGACAUGAGGAUCACCCAUGUUUGAA | 24.6 | 19.1 |  | 
GUAGCUAUCGGAGGAUAUUCAUACCGGAAACGGACAUGAGGAUCACCCAUGUGGCGAAAGCCCUGGGAGAAGGCCGAUAGCUAC |  |  | 382 | 259
UGUGUGUGGGCAGGAUAUGCAUGAAUAUGUAUGAUGUAGUGUGAUGUAACAUGAGGAUCACCCAUGUAGAAGGGCCGGUGUAUG | 94.5 | 122 |  | 
AGUGCCUCGAGAGGAUAUAACAUGAGGAUCACCCAUGUAACAGAGGUGGAAACACCUCUGAAAUGUUAGAAGGCUCGAGGCACA | 40.7 | 53.2 |  | 
GAGAAGUCAGGAUAUCCAUGGCGGCACUUGCGUGGUGGCGUGGAGAAGGGACAUGAGGAUCACCCAUGUAAAGG | 165 | 157 |  | 

Sequence | apparent Kd [1] [nM] | apparent Kd [2] [nM] | apparent Kd [3] [nM] | apparent Kd [4] [nM]
UGAUCUUGAGUCAGGAUAUGCUGGUAUUUUUACCAGCAGAAGGGACAUGAGGAUCACCCAUGUUCUCACUUUUU | 10.1 | 13.4 |  | 
AUAUGAUAGAUAGGAUAUACAGUGGUUUUAUAAGUAGAAGGAUCAAAUGGGAAUUAUACAUGAGGAUCACCCAUGUUUUUGGAU |  |  | 58.6 | 40.4
GGACAGCGAGGAUAUACGUGUACGUUAUCCUCUAUGGGUCAACAUGAGGAUCACCCAUGUAGAAGGCGCAUAAU | 19.4 | 28.1 |  | 
UGUUGUAUUACAGGAUAUCUAUUGUAUUUAUUUAGAGAAGGGUAUUCACAUGAGGAUCACCCAUGUAUAUACGAGGAAGUUGUG |  |  | 63.9 | 70.8
ACAGCAGUAGGAUAUACAUCACCAUCCGACCGUUGAUUUCAACAUGAGGAUCACCCAUGUAGAAGGGCUAGUUG | 93.2 | 65.7 |  | 
AGUAAGAUGCAGAAGGUGUCAGCGAGAGCUGCACAUGAGGAUCACCCAUGUUGUCGGUGACGACACAAGGAUAUGCAUCUUACA |  |  | 31.4 | 12.8
AGAGUUGACUCAGGAUAUACGGGAAUGUGCCGCGACAUGAGGAUCACCCAUGUAGAAGGGAGAGAGAAGAAGAGAUGUAGAAGA | 56.1 | 54 |  | 
AAAGGACGAUUAGGAUAUUCGGUUCAAGGUAAAGAAGAAGGAAUCGUUCCAUACUUAACAUGAGGAUCACCCAUGUGGGUCUAG | 34.9 | 29.5 |  | 
UUGGACGUCGUAGGAUAUGUAGGAUAUUCCUACAUGAGGAUCACCCAUGUUGACAUGGAAGAAGGACAGAAGAACGAUGUCCAU |  |  | 161 | 4.92
AGAUCACAUGAGGAUCACCCAUGUGAGGAUAUGGACUGAAGAGCUUCGGCUCUUCAGUCCAGAAGGCACUAUGA | 27.3 | 35 |  | 
ACAUGCAUAGCGAUAUGAUCGAGAGAUCAUGUCGCUAAAAUUAGAAGGACAUGAGGAUCACCCAUGUAGGAUAUGGGAGCAUGA |  |  | 39.9 | 10.3
CGAGGUGGAGUGAGGAUAUCGUGUUCGAAAGAACGUGAGAAGGCACAUGAGGAUCACCCAUGUGAUUCAGCUCG | 24.6 | 69.4 |  | 
GGCUAGUCAGGAUAUACGAACAUGUCAAAAGACGUGAAGGGACAUGAGGAUCACCCAUGUAGAAGGGACUAGCC | 22.8 | 182 |  | 
UGUAUGGACAGAGGAUAUACAGAUAGGAUCUACUAUCAAACAUUCCUGACAUGAGGAUCACCCAUGUAGAAGGCUGUCCAUACU | 21.1 | 79.2 |  | 
AGAUGACAAAGUCAUCUCUGACAGACAUGAGGAUCACCCAUGUAGGAUAUGCUACUCAAAGAGUAGCAGAAGGACAUGUGUCUU | 32.3 | 183 |  | 
UUCAUGUGAGGAUAUAGUACUCCUUCUAUUAUUUUUGAGUAUUAGAAGGCACAUGAGGAUCACCCAUGUAGUAC | 28.1 | 46.9 |  | 
GCCAGCGCAUGAGGAUAUGCUCCCGUUUCGGGAGCAGAAGGCAUGUCAUAAGACAUGAGGAUCACCCAUGUAGUUAAGAUGGCA |  |  | 258 | 13.6
AUGCUUCUCUCAGGAUAUUACAACAUGAGGAUCACCCAUGUACAUGACAUGACGAUCACGCAUGUUAAGAAGGGAGAGAAGCAU | 718 | 583 |  | 
UGAUAGGACAGAGGAUAUACGUCCUAGAGAUACUAGGAAAGUUUCCUCACAUGAGGAUCACCCAUGUAGAAGGCUGUCCUAUCU | 19 | 472 |  | 
AAAUCGCAAGGAUAUCGUCAGUCUGACAUGAGGAUCACCCAUGUUAUCUUGGUAUCAGAGCGAGAAGGUGCAAAGU | 13 | 13.9 |  | 
CAUAACUUUGAUCUCUCCUACAUGAGGAUCACCCAUGUUGAGAGAAGGAGGCGGCAGAGUGCUGCCUAGGAUAUCUGAAGGGUC | 6.19 | 7.28 |  | 
GUAGCAUACGGAGGAUAUUCAUACCGGAAACGGACAUGAGGAUCACCCAUGUGGCGAAAGCCUUGGAAGAAGGCCGUAUGCUAC |  |  | 3.96 | 3.55
UUGCGGUAGGAGAAGGACAGAGGCUUCAUUACAUACAUGAGGAUCACCCAUGUAGGAUAUCCUACCUAACGCGGACUCCUCCUG | 10.7 | 20.1 |  | 
ACAUGAGGAUCACCCAUGUUCGUCGCGUUGUGUCGCGAGUCUGAGGAUAUCGAGGUGGGUUUUGUUGAGAAGGCGGGCCCGUGU |  |  | 129 | 151
